HUVEC inhibit: human endothelial cell proliferation inhibition. hit rate 1.1% among 86,000. HUVEC proliferation, CellTiter-Glo luminescence, 72 h; hits give low values. viability, % at 10 µM (by protocol);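 active means viability at or below 30%; inactive means viability above 30%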;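 further: 100% = median luminescence of DMSO-only cell control wells on each plate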
HCT116 bCat-KO: beta-catenin-lacking colon tumor cell growth suppression; HCT116 beta-catenin knockout viability, CellTiter-Glo, 60 h; hits give low values; viability, % at 10 µM; hit rate 1.5% among 140,000;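 active means viability at or under a set limit, the compound median less 4 SD, cut at about 6% in these data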;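 further: 0% = Hyamine 1622 control at 20 µM and 100% = untreated cell control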
PTEN del growth: PTEN-deleted cell growth suppression; HCT116 PTEN-null viability, CellTiter-Glo, 60 h; hits give low values; AID 827; viability, % at 10 µM; hit rate 1.2% among 140,000;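 active means viability at or below a set limit, 4 SD under the median of all tested compounds, cut at about 3.7% in these data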;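 further: PTEN knockout HCT116 line with beta catenin targeted HCT116 as companion control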
Phagocytosis inh: blocks phagocytosis by macrophages. J774A.1 macrophage IgG-bead phagocytosis, imaging. inhibition, % at 5 µM. hit rate 0.07% among 110,000. AID 1029;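 active means inhibition above the mean of the plate negative controls plus 5 SD, cut at about 13% in these data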;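 further: phagocytic index as fraction of beads internalized from green versus red external bead signal; plate controls were DMSO negative control for no effect and cytochalasin-D positive control for full effect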
Lung fibro prol: blocks proliferation of human lung fibroblasts | hit rate 1.1% among 85,000 | viability, % at 10 µM | LL 47 human lung fibroblast viability, ATP luminescence; hits give low values | AID 719;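 active means viability at or below 50% in the single dose screen; inactive means viability above 50%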;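 further: compound exposure lasted 72 h before the ATP readout; 100% = median luminescence of untreated cell-only wells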
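Signal: luminescent ATP detection, CellTiter-Glo; assay system: LL 47 human lung fibroblasts; input: 1,150 cells/well; incubation: overnight cell rest, 72 h compound treatment at 37 °C; measure: % viability versus median cells-only luminescence; medium: IMEM growth medium with 15% fetal bovine serum; dosing: compound addition at 0.1% DMSO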
H69AR growth 86K: blocks growth of human H69AR lung tumor cells; H69AR lung tumor viability, ATP luminescence, 72 h; hits give low values; viability, % at 10 µM; hit rate 6% among 85,000;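 active means viability at or below 40%; inactive means viability above 40%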;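 further: multidrug resistant small cell line overexpressing MRP-1 efflux transporter; 100% = mean luminescence of untreated control wells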
Starred values were filed as active, the others as inactive; · = no result shown. This is one part of a sample in which hits are shown more often than they occur.

SMILES | HUVEC inhibit | HCT116 bCat-KO | PTEN del growth | Phagocytosis inh | Lung fibro prol | H69AR growth 86K
COc1cc([N+](=O)[O-])ccc1NC(=O)C[n+]1ccccc1 | · | 94.8 | 96.4 | -5.2 | · | ·
CCCc1cc(C(N)=O)c(NC(C)=O)s1 | 85.1 | 91.5 | 81.8 | -3.6 | 98.8 | 39.9*
CCn1cc(C2=NC(C)CO2)c2ccccc21 (centres undefined) | 92.8 | 97.2 | 94.7 | -1.2 | 92.8 | 80.7
COc1ccc(N2CCN(C(=O)Cn3nnc(-c4ccc(OC)c(OC)c4)n3)CC2)cc1 | 101.4 | 78.1 | 58.8 | 0.2 | 100.4 | 14.7*
CCN(CC)CCCNc1nc2cc(OC)c(OC)cc2c2nc(-c3cccnc3)nn12 | 76.4 | 1.7* | 1.6* | · | 70.9 | 64.8
O=C(N/N=C/c1ccc(Br)cc1)c1ccccc1-n1cccc1 | 56.2 | 29.1 | 29.0 | 1.8 | 82.3 | 21.5*
O=C(Cc1ccccc1[N+](=O)[O-])NCCSCc1c(F)cccc1Cl | · | 93.1 | 96.6 | · | · | ·
CN1C(=O)C(O)(CC(=O)c2cccnc2)c2ccccc21 (centres undefined) | · | 98.8 | 85.4 | · | · | ·
CCCS(=O)(=O)N1CCCC(C(=O)NCCCN(C)c2ccccc2)C1 (centres undefined) | 85.9 | 90.2 | 94.2 | 5.3 | 91.3 | 77.8
O=c1c2c3nc4ccccc4nc3n(-c3ccc4c(c3)OCCO4)c2ncn1C1CCCC1 | 36.6 | · | · | -0.1 | 13.2* | 20.6*
Cc1ccccc1OCCN1C(=O)NC2(CCc3ccccc32)C1=O (centres undefined) | 86.7 | 101.1 | 88.6 | -1.3 | 98.5 | 91.3
COc1cc(C(=O)N2CCCN(c3nc4cc(C)ccc4cc3C#N)CC2)cc(OC)c1OC | 88.2 | · | · | -1.1 | 87.1 | 9.8*
Cc1onc(-c2ccccc2Cl)c1C(=O)N1CCN(C(=O)c2ccco2)CC1 | 95.2 | 85.4 | 86.2 | 0.7 | 101.0 | 95.0
O=C1CC(c2ccccc2)n2nc(NC(=O)c3ccccn3)nc2N1 (centres undefined) | 92.8 | 84.6 | 80.3 | -0.1 | 54.4 | 29.0*
COC(=O)c1cccc(NS(=O)(=O)c2ccc(OC)c(OC)c2)c1C | 98.0 | 88.8 | 93.3 | -1.1 | 97.0 | 108.2
COc1cc(C(=O)N2CCN(c3ccc(C)cc3C)CC2)cc(OC)c1OC | 60.9 | 16.4 | 17.9 | 0.8 | 62.2 | 19.1*
CC(C)CCNC(=O)CN(Cc1ccc2c(c1)OCO2)C(=O)CCC(=O)Nc1ccccn1 | 94.3 | 97.2 | 93.9 | 1.2 | 95.2 | 97.9
COc1cc2c(cc1OC)C(c1ccc(-c3ccccc3Cl)o1)=NCC2 | 67.8 | 16.4 | 16.9 | -2.1 | 81.5 | 29.5*
Cn1c(SC2=CS(=O)(=O)c3ccccc32)nc2ccccc21 | 43.3 | 2.5* | 1.4* | · | 2.2* | 0.6*
Cc1c(C(=O)NCCC2=CCCCC2)oc2ccc(S(=O)(=O)N3CCOCC3)cc12 | 53.3 | 25.8 | 13.8 | -2.2 | 61.7 | 10.4*
CCOc1ccc(C2=Nn3c(nnc3-c3ccccn3)SC2)cc1 | 95.2 | 82.9 | 90.9 | 1.9 | 94.0 | 29.9*
O=C(CO/N=C/c1cccc([N+](=O)[O-])c1)Nc1ccc2ccccc2c1 | 88.6 | 96.0 | 103.6 | -0.7 | 107.7 | 68.1
Cc1ccc2[nH]c(=O)c(CNS(=O)(=O)c3ccccc3)c(-c3ccccc3)c2c1 | · | 88.6 | 88.8 | -8.8 | · | ·
CCN(CC)CCn1c(=N)n(CCOc2ccccc2)c2ccccc21 | 64.4 | 19.3 | 21.6 | -0.8 | 32.5* | 10.2*
COc1ccc2nc(NC(=O)c3ccoc3C)sc2c1 | 46.1 | 15.6 | 20.4 | -0.7 | 53.3 | 22.8*
SMILES | HUVEC inhibit | HCT116 bCat-KO | PTEN del growth | Phagocytosis inh | Lung fibro prol | H69AR growth 86K
Cc1ccc(NC(=O)c2ccc(C(C)(C)C)cc2)cc1[N+](=O)[O-] | · | 86.3 | 84.1 | -2.0 | · | ·
Cc1ccc(N=c2oc3cc(O)ccc3cc2C(N)=O)cc1 | 47.4 | 73.4 | 79.4 | 1.2 | 82.2 | 39.4*
Cc1ccc2c(c1)c1cccc3c1n2CCN3CCC(N)=O | 21.2* | 73.0 | 60.5 | 1.0 | 85.9 | 95.4
CCCCNC(=O)c1cc2c(-c3ccc(Cl)cc3)nn(C)c2s1 | 75.4 | 90.9 | 91.2 | · | 62.2 | 36.4*
Cc1ccc(-c2ccc(/C=N\NC(=O)c3cc4c(ccc5ccccc54)o3)o2)cc1[N+](=O)[O-] | · | 1.2* | 0.6* | -2.2 | · | ·
Oc1cnc2ccccc2c1CN1CCOCC1 | 80.2 | 95.0 | 103.0 | · | 95.3 | 91.4
COc1ccc(NC(=O)c2ccc3nccnc3c2)cc1 | 99.1 | 96.9 | 93.5 | · | 95.1 | 101.9
CC(=O)C1=C(C)N(Cc2ccccc2)C(=O)N[C@@H]1c1cccc(C(F)(F)F)c1 | · | 88.8 | 88.8 | · | · | ·

Screening data deposited in PubChem by several laboratories.
